≈ marks a conversion by molar mass, not a printed value.

Results on nine molecules are retold here after ChEMBL document CHEMBL1629439, “High-throughput identification of antibacterials against methicillin-resistant Staphylococcus aureus (MRSA) and the transglycosylase” (Bioorg Med Chem, 2010).

One assay deals with Pseudomonas aeruginosa. The assay is described as follows: Antimicrobial activity against Pseudomonas aeruginosa ATCC 25619 after 18 to 24 hrs by alamar blue assay. The assay is classed as functional. The following applies: Pseudomonas aeruginosa, ATCC 25619; read-out: MIC. A digest of the protocol:
(§1)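 Broth microdilution per NCCLS in Mueller-Hinton broth, 8-point twofold dilutions, 384-well format. Exponential-phase cells at 5 × 10^5 cells/ml incubated with compound 18–24 h at 37 °C, then 20% Alamar blue added and fluorescence read. MIC90 taken as the lowest concentration preventing at least 90% bacterial growth.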

The next assay concerns Escherichia coli. The assay is described as follows: Antimicrobial activity against Escherichia coli ATCC […] after 18 to 24 hrs by alamar blue assay. In kind it is functional. The following applies: Escherichia coli; read-out: MIC. In a few lines:
as §1

Assay [1] relates to Staphylococcus aureus. Put plainly: Antimicrobial activity against Staphylococcus aureus ATCC 29213 after 18 to 24 hrs by alamar blue assay.
The test system of another assay is Acinetobacter baumannii. The assay is described as follows: Antimicrobial activity against Acinetobacter baumannii ATCC 49139 after 18 to 24 hrs by alamar blue assay. The following applies: Acinetobacter baumannii, ATCC 49139; read-out: MIC. The assay is classed as functional. In a few lines:
as §1

The test system of assay [2] is Staphylococcus aureus. The assay is described as follows: Antimicrobial activity against methicillin-resistant Staphylococcus aureus ATCC 33592 after 18 to 24 hrs by alamar blue assay. In kind it is functional. The following applies: Staphylococcus aureus, ATCC 33592; read-out: MIC. In a few lines: (§2)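 Broth microdilution per NCCLS standard, Mueller-Hinton broth, 8-point twofold dilutions; exponentially growing cells at 5 10^5 cells/ml with compound, 18–24 h at 37 C; 20% Alamar blue added, fluorescence read; MIC90 taken as lowest concentration preventing at least 90% growth.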

Assay [3] deals with Staphylococcus aureus. Put plainly: Antimicrobial activity against methicillin-resistant Staphylococcus aureus isolate NTUH4722 after 18 to 24 hrs by alamar blue assay. The assay is classed as functional. A digest of the protocol: as §2
Assay [4] relates to Stenotrophomonas maltophilia. Put plainly: Antimicrobial activity against Stenotrophomonas maltophilia ATCC 13637 after 18 to 24 hrs by alamar blue assay. In kind it is functional. Conditions: Stenotrophomonas maltophilia, ATCC 13637; read-out: MIC. A digest of the protocol: as §1
The subject of the next assay is Serratia marcescens. The assay is described as follows: Antimicrobial activity against Serratia marcescens ATCC 14756 after 18 to 24 hrs by alamar blue assay. In kind it is functional. The following applies: Serratia marcescens, ATCC 14756; read-out: MIC. In a few lines:
as §1

For assay [5], the system named is Staphylococcus aureus. Put plainly: Antimicrobial activity against oxacillin- and methicillin-resistant Staphylococcus aureus isolate Sa-OXA-R2 after 18 to 24 hrs by alamar blue assay. In kind it is functional. A digest of the protocol: as §2
The next assay has as its system Bacillus subtilis. The assay is described as follows: Antimicrobial activity against Bacillus subtilis ATCC 23857 after 18 to 24 hrs by alamar blue assay. In kind it is functional. A digest of the protocol: as §1
The test system of assay [6] is Mycolicibacterium smegmatis. The assay is described as follows: Antimicrobial activity against Mycobacterium smegmatis BCRC 11565 after 18 to 24 hrs by alamar blue assay. In kind it is functional. Conditions: Mycolicibacterium smegmatis, BCRC 11565; read-out: MIC. In a few lines: as §1

For the molecule `CCc1c(C)nc(N2NC(C)=CC2NC(=O)c2ccccc2I)nc1O` (centres undefined), the MIC is over 256 µg/mL in the assay on Pseudomonas aeruginosa; over 256 µg/mL in the assay on Escherichia coli; 0.5 µg/mL (≈ 1.07 µM) against Staphylococcus aureus [1]; over 256 µg/mL with Acinetobacter baumannii; 1 µg/mL (≈ 2.15 µM) in the assay with Staphylococcus aureus [2]; 0.5 µg/mL (≈ 1.07 µM) with Staphylococcus aureus [3]. Also, the MIC in assay [4] was over 256 µg/mL; with Serratia marcescens, over 256 µg/mL; against Staphylococcus aureus [5] it was 0.5 µg/mL (≈ 1.07 µM); against Bacillus subtilis, 0.25 µg/mL (≈ 0.537 µM); in [6], 0.25 µg/mL (≈ 0.537 µM).
For `Cc1ccc(-c2coc3c(C)c4oc(=O)c(CCC(=O)O)c(C)c4cc23)cc1`, the MIC was over 256 µg/mL with Pseudomonas aeruginosa; over 256 µg/mL with Escherichia coli; 1 µg/mL (≈ 2.66 µM) against Staphylococcus aureus [1]; over 256 µg/mL in the assay on Acinetobacter baumannii; 2 µg/mL (≈ 5.31 µM) in the assay on Staphylococcus aureus [2]; 1 µg/mL (≈ 2.66 µM) against Staphylococcus aureus [3]. For the same molecule, the MIC in assay [4] was over 256 µg/mL; with Serratia marcescens it was over 256 µg/mL; in the assay on Staphylococcus aureus [5] it was 2 µg/mL (≈ 5.31 µM); with Bacillus subtilis, over 64 µg/mL; in [6], 1 µg/mL (≈ 2.66 µM).
`Cc1ccc(-c2nnc(NC(=O)c3nc4ccccc4s3)o2)c(C)c1`: the MIC was over 256 µg/mL in the assay with Pseudomonas aeruginosa; over 256 µg/mL with Escherichia coli; 0.5 µg/mL (≈ 1.43 µM) against Staphylococcus aureus [1]; over 256 µg/mL in the assay with Acinetobacter baumannii; 0.5 µg/mL (≈ 1.43 µM) in the assay on Staphylococcus aureus [2]; 0.25 µg/mL (≈ 0.713 µM) against Staphylococcus aureus [3]. For the same molecule, the MIC in [4] is over 256 µg/mL; in the assay with Serratia marcescens, over 256 µg/mL; in the assay on Staphylococcus aureus [5] it was 0.25 µg/mL (≈ 0.713 µM); in the assay with Bacillus subtilis, 0.5 µg/mL (≈ 1.43 µM); in assay [6] it was 0.5 µg/mL (≈ 1.43 µM).
Consider `CCCc1cc(O)nc(N2NC(C)=CC2NC(=O)c2ccccc2F)n1` (centres undefined), for which the MIC in the assay with Pseudomonas aeruginosa is over 256 µg/mL; with Escherichia coli it was over 256 µg/mL; against Staphylococcus aureus [1], 2 µg/mL (≈ 5.6 µM); in the assay on Acinetobacter baumannii, over 256 µg/mL; with Staphylococcus aureus [2] it was 0.5 µg/mL (≈ 1.4 µM); against Staphylococcus aureus [3], 1 µg/mL (≈ 2.8 µM). For the same molecule, the MIC is over 256 µg/mL in assay [4]; over 256 µg/mL in the assay on Serratia marcescens; 1 µg/mL (≈ 2.8 µM) with Staphylococcus aureus [5]; 0.25 µg/mL (≈ 0.7 µM) in the assay on Bacillus subtilis; 0.25 µg/mL (≈ 0.7 µM) in [6].
As for `CCOc1ccccc1N(C)S(=O)(=O)c1ccc2c(c1)NC(=O)C(C)S2` (centres undefined), the MIC was over 256 µg/mL with Pseudomonas aeruginosa; over 256 µg/mL with Escherichia coli; 4 µg/mL (≈ 10.2 µM) with Staphylococcus aureus [1]; over 256 µg/mL in the assay on Acinetobacter baumannii; 8 µg/mL (≈ 20.4 µM) with Staphylococcus aureus [2]; 8 µg/mL (≈ 20.4 µM) in the assay on Staphylococcus aureus [3]. In addition, the MIC is over 256 µg/mL in [4]; over 256 µg/mL in the assay on Serratia marcescens; over 64 µg/mL against Staphylococcus aureus [5]; under 0.03 µg/mL in the assay on Bacillus subtilis; over 64 µg/mL in assay [6].
As for `O=C(Nc1cc(Cl)c(Cl)c(Cl)c1)c1cc(Br)cc(Br)c1O`, the MIC is 16 µg/mL (≈ 33.7 µM) in the assay on Pseudomonas aeruginosa; 8 µg/mL (≈ 16.9 µM) in the assay on Escherichia coli; at most 0.03 µg/mL in the assay on Staphylococcus aureus [1]; 16 µg/mL (≈ 33.7 µM) in the assay with Acinetobacter baumannii; 0.06 µg/mL (≈ 0.126 µM) in the assay with Staphylococcus aureus [2]; at most 0.03 µg/mL against Staphylococcus aureus [3]. Further, the MIC was 16 µg/mL (≈ 33.7 µM) in assay [4]; 16 µg/mL (≈ 33.7 µM) with Serratia marcescens; at most 0.03 µg/mL in the assay with Staphylococcus aureus [5]; under 0.03 µg/mL in the assay with Bacillus subtilis; 0.5 µg/mL (≈ 1.05 µM) in assay [6].
With `Cn1c(/C=C/c2ccc([N+](=O)[O-])o2)nc2ccccc2c1=O`, the MIC in the assay on Pseudomonas aeruginosa is 2 µg/mL (≈ 6.73 µM); with Escherichia coli, 16 µg/mL (≈ 53.8 µM); against Staphylococcus aureus [1], 1 µg/mL (≈ 3.36 µM); in the assay on Acinetobacter baumannii, over 256 µg/mL; in the assay with Staphylococcus aureus [2] it was 2 µg/mL (≈ 6.73 µM); in the assay with Staphylococcus aureus [3], 1 µg/mL (≈ 3.36 µM). Further, the MIC in [4] is over 256 µg/mL; with Serratia marcescens it was over 256 µg/mL; in the assay on Staphylococcus aureus [5], 0.5 µg/mL (≈ 1.68 µM); against Bacillus subtilis, under 0.03 µg/mL; in [6] it was 1 µg/mL (≈ 3.36 µM).
`COc1ccccc1N1C(=O)c2cc([N+](=O)[O-])cc3cc([N+](=O)[O-])cc(c23)C1=O`: the MIC in the assay on Pseudomonas aeruginosa is over 256 µg/mL; in the assay with Escherichia coli, over 256 µg/mL; with Staphylococcus aureus [1], 1.25 µg/mL (≈ 3.18 µM); with Acinetobacter baumannii, over 256 µg/mL; in the assay on Staphylococcus aureus [2], 2.5 µg/mL (≈ 6.36 µM); against Staphylococcus aureus [3] it was 2.5 µg/mL (≈ 6.36 µM). Besides, the MIC was over 256 µg/mL in assay [4]; over 256 µg/mL in the assay with Serratia marcescens; 0.3 µg/mL (≈ 0.763 µM) with Staphylococcus aureus [5]; 4 µg/mL (≈ 10.2 µM) in the assay on Bacillus subtilis; 4 µg/mL (≈ 10.2 µM) in [6].
As for `CCCc1cc(O)nc(N2NC(C)=CC2NC(=O)c2ccccc2Cl)n1` (centres undefined), the MIC with Pseudomonas aeruginosa is over 256 µg/mL; in the assay with Escherichia coli it was over 256 µg/mL; against Staphylococcus aureus [1], 1 µg/mL (≈ 2.67 µM); with Acinetobacter baumannii, over 256 µg/mL; in the assay on Staphylococcus aureus [2], 0.5 µg/mL (≈ 1.34 µM); against Staphylococcus aureus [3], 1 µg/mL (≈ 2.67 µM). Further, the MIC in assay [4] is over 256 µg/mL; in the assay on Serratia marcescens, over 256 µg/mL; in the assay with Staphylococcus aureus [5], 2 µg/mL (≈ 5.35 µM); against Bacillus subtilis it was 0.25 µg/mL (≈ 0.669 µM); in assay [6], 0.25 µg/mL (≈ 0.669 µM).
